# Assay results published in ChEMBL document CHEMBL5230163, “Design, synthesis and antibacterial evaluation of a novel class of tetrahydrobenzothiophene derivatives” (2023).
# Tested on: Salmonella
# Test: Antibacterial activity against Salmonella ATCC 12022 assessed as inhibition of bacterial growth by standard broth microdilution method
# Type: functional
# How it was run: (§1)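 Broth microdilution in 96-well plates. Overnight culture (5 μl) moved into 5 ml fresh medium and grown to log phase, then diluted to 2 × 10^6 CFU ml−1. Each well received 100 μl cell suspension plus 100 μl of compound at various concentrations (200 μl final). Read-out was MIC. Run three times.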
row,Molecule,MIC
1,O=C(O)c1cn(C2CC2)c2cc(N3CCNCC3)c(F)cc2c1=O [CIPROFLOXACIN],2.54 µM
2,O=C(Nc1sc2c(c1C(=O)O)CCCC2)c1ccc(Cl)cc1,1.46 µM
3,CCC1CCc2c(sc(NC(=O)c3ccccc3)c2C(=O)O)C1 (stereo not given),0.73 µM
4,CCC1CCc2c(sc(NC(=O)c3ccc([N+](=O)[O-])cc3)c2C(=O)O)C1 (stereo not given),1.67 µM
5,CC1CCc2c(sc(NC(=O)c3ccc(F)cc3F)c2C(=O)O)C1 (stereo not given),11.1 µM
6,CCC1CCc2c(sc(NC(=O)c3ccc(F)cc3)c2C(=O)O)C1 (stereo not given),7.19 µM
7,CCC1CCc2c(sc(NC(=O)c3cccc([N+](=O)[O-])c3F)c2C(=O)O)C1 (stereo not given),19.9 µM
8,CCC1CCc2c(sc(NC(=O)c3ccccc3Cl)c2C(=O)O)C1 (stereo not given),1.72 µM
9,Cc1c(C(=O)Nc2sc3c(c2C(=O)O)CCC(C)C3)cccc1[N+](=O)[O-] (stereo not given),1.31 µM
10,COc1ccc(C(=O)Nc2sc3c(c2C(=O)O)CCC(C)C3)cc1 (stereo not given),90.6 µM

# Tested on: Escherichia coli
# Test: Antibacterial activity against Escherichia coli ATCC 25922 assessed as inhibition of bacterial growth by standard broth microdilution method
# Type: functional
# How it was run: as §1
row,Molecule,MIC
1,O=C(O)c1cn(C2CC2)c2cc(N3CCNCC3)c(F)cc2c1=O [CIPROFLOXACIN],1.27 µM
2,O=C(Nc1sc2c(c1C(=O)O)CCCC2)c1ccc(Cl)cc1,1.46 µM
3,CCC1CCc2c(sc(NC(=O)c3ccccc3)c2C(=O)O)C1 (stereo not given),1.49 µM
4,CCC1CCc2c(sc(NC(=O)c3ccc([N+](=O)[O-])cc3)c2C(=O)O)C1 (stereo not given),6.68 µM
5,CC1CCc2c(sc(NC(=O)c3ccc(F)cc3F)c2C(=O)O)C1 (stereo not given),22.2 µM
6,CCC1CCc2c(sc(NC(=O)c3ccc(F)cc3)c2C(=O)O)C1 (stereo not given),1.8 µM
7,CCC1CCc2c(sc(NC(=O)c3cccc([N+](=O)[O-])c3F)c2C(=O)O)C1 (stereo not given),19.9 µM
8,CCC1CCc2c(sc(NC(=O)c3ccccc3Cl)c2C(=O)O)C1 (stereo not given),1.72 µM
9,Cc1c(C(=O)Nc2sc3c(c2C(=O)O)CCC(C)C3)cccc1[N+](=O)[O-] (stereo not given),0.64 µM
10,COc1ccc(C(=O)Nc2sc3c(c2C(=O)O)CCC(C)C3)cc1 (stereo not given),1.42 µM

# Tested on: Pseudomonas aeruginosa
# Test: Antibacterial activity against Pseudomonas aeruginosa ATCC 27853 assessed as inhibition of bacterial growth by standard broth microdilution method
# Type: functional
# How it was run: as §1
row,Molecule,MIC
1,O=C(O)c1cn(C2CC2)c2cc(N3CCNCC3)c(F)cc2c1=O [CIPROFLOXACIN],10.1 µM
2,O=C(Nc1sc2c(c1C(=O)O)CCCC2)c1ccc(Cl)cc1,1.46 µM
3,CCC1CCc2c(sc(NC(=O)c3ccccc3)c2C(=O)O)C1 (stereo not given),0.73 µM
4,CCC1CCc2c(sc(NC(=O)c3ccc([N+](=O)[O-])cc3)c2C(=O)O)C1 (stereo not given),1.67 µM
5,CC1CCc2c(sc(NC(=O)c3ccc(F)cc3F)c2C(=O)O)C1 (stereo not given),11.1 µM
6,CCC1CCc2c(sc(NC(=O)c3ccc(F)cc3)c2C(=O)O)C1 (stereo not given),7.19 µM
7,CCC1CCc2c(sc(NC(=O)c3cccc([N+](=O)[O-])c3F)c2C(=O)O)C1 (stereo not given),0.61 µM
8,CCC1CCc2c(sc(NC(=O)c3ccccc3Cl)c2C(=O)O)C1 (stereo not given),1.72 µM
9,Cc1c(C(=O)Nc2sc3c(c2C(=O)O)CCC(C)C3)cccc1[N+](=O)[O-] (stereo not given),1.31 µM
10,COc1ccc(C(=O)Nc2sc3c(c2C(=O)O)CCC(C)C3)cc1 (stereo not given),45.3 µM

# Tested on: Staphylococcus aureus
# Test: Antibacterial activity against Staphylococcus aureus ATCC 25923 assessed as inhibition of bacterial growth by standard broth microdilution method
# Type: functional
# How it was run: as §1
row,Molecule,MIC
1,GENTAMICIN,1.27 µM
2,O=C(Nc1sc2c(c1C(=O)O)CCCC2)c1ccc(Cl)cc1,1.46 µM
3,CCC1CCc2c(sc(NC(=O)c3ccccc3)c2C(=O)O)C1 (stereo not given),11.8 µM
4,CCC1CCc2c(sc(NC(=O)c3ccc([N+](=O)[O-])cc3)c2C(=O)O)C1 (stereo not given),6.68 µM
5,CC1CCc2c(sc(NC(=O)c3ccc(F)cc3F)c2C(=O)O)C1 (stereo not given),1.4 µM
6,CCC1CCc2c(sc(NC(=O)c3ccc(F)cc3)c2C(=O)O)C1 (stereo not given),1.8 µM
7,CCC1CCc2c(sc(NC(=O)c3cccc([N+](=O)[O-])c3F)c2C(=O)O)C1 (stereo not given),1.25 µM
8,CCC1CCc2c(sc(NC(=O)c3ccccc3Cl)c2C(=O)O)C1 (stereo not given),1.72 µM
9,Cc1c(C(=O)Nc2sc3c(c2C(=O)O)CCC(C)C3)cccc1[N+](=O)[O-] (stereo not given),83.6 µM
10,COc1ccc(C(=O)Nc2sc3c(c2C(=O)O)CCC(C)C3)cc1 (stereo not given),1.42 µM
